{"source": "ChEMBL document CHEMBL1138232", "about": "“Optimization of naphthalimide-imidazoacridone with potent antitumor activity leading to clinical candidate (HKH40A, RTA 502)” (J Med Chem, 2007)", "key": {"HCT-116 [1]": {"system": "HCT-116", "test": "Cell cycle arrest in HCT116 cells assessed as accumulation at G2/M phase at 50 nM after 72 hrs", "assay_type": "functional, Homo sapiens", "in_short": "(§1)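 HCT116 cells exposed to 50 nM drug for 72 h, then cell-cycle distribution analysed. Sub-G1, G1, S and G2/M fractions reported as percent of cells, with untreated control cells for comparison.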"}, "NCI-H23": {"system": "NCI-H23", "test": "Antitumor activity against human NCI-H23 cells after 48 hrs", "assay_type": "functional", "details": "NCI-H23, 48 h", "in_short": "(§2)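 Tested in the NCI 60 human tumour cell line screen, with continuous drug exposure for 48 h. Values include LC50 derived from the screen.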"}, "TK-10": {"system": "TK-10", "test": "Antitumor activity against human TK10 cells after 48 hrs", "assay_type": "functional", "details": "TK-10, 48 h", "in_short": "(§3)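 NCI 60 human tumour cell line screen; 48 h continuous drug exposure. Compounds tested as tri(methanesulfonate) salts, soluble in water and dilute buffers. Dilute solutions are light-sensitive and adsorb to glass or quartz.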"}, "T47D": {"system": "T47D", "test": "Antitumor activity against human T47D cells after 48 hrs", "assay_type": "functional", "in_short": "as §3"}, "RPMI-8226": {"system": "RPMI-8226", "test": "Antitumor activity against human RPMI-8226 cells after 48 hrs", "assay_type": "functional", "details": "RPMI-8226, 48 h", "in_short": "as §2"}, "K562": {"system": "K562", "test": "Antitumor activity against human K562 cells after 48 hrs", "assay_type": "functional", "in_short": "as §2"}, "SK-MEL-2": {"system": "SK-MEL-2", "test": "Antitumor activity against human SK-MEL-2 cells after 48 hrs", "assay_type": "functional", "details": "SK-MEL-2, 48 h", "in_short": "as §2"}, "OVCAR-5": {"system": "OVCAR-5", "test": "Antitumor activity against human OVCAR5 cells after 48 hrs", "assay_type": "functional", "details": "OVCAR-5, 48 h", "in_short": "as §2"}, "A498": {"system": "A498", "test": "Antitumor activity against human A498 cells after 48 hrs", "assay_type": "functional", "details": "A498, 48 h", "in_short": "as §2"}, "MCF7": {"system": "MCF7", "test": "Antitumor activity against human MCF7 cells after 48 hrs", "assay_type": "functional", "details": "MCF7, 48 h", "in_short": "as §2"}, "[2]": {"test": "Apparent volume of distribution in NCR nu/nu mouse at 20 mg/kg, iv", "assay_type": "ADME, organism-based", "parameters": "dose 20 mg/kg, route intravenous", "details": "in vivo", "in_short": "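Single i.v. dose of 20 mg/kg to ncr nu/nu mice and an F344 rat. Plasma concentrations followed over time and fitted by nonlinear regression to give distribution and elimination phases, AUC and apparent volumes of distribution. Detection limit 50 nM.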"}, "HCT-116 [3]": {"system": "HCT-116", "test": "Cell cycle arrest in HCT116 cells assessed as accumulation at G1 phase at 50 nM after 72 hrs", "assay_type": "functional, Homo sapiens", "in_short": "as §1"}, "HCT-116 [4]": {"system": "HCT-116", "test": "Antitumor activity against human HCT116 cells expressing wild type p53", "assay_type": "functional", "details": "read-out: LC50 (the source's name)", "in_short": "(§4)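 Compounds tested as tri(methanesulfonate) salts, soluble in water and dilute buffers. Human tumour cells carrying wild-type or mutated p53 were exposed for 5 days, and viability was read by MTT assay. GI50, TGI and LC50 were calculated from the MTT data. Values are means ± SD of at least three independent experiments, with coefficients of variation of 10–20%.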"}, "COLO 205": {"system": "COLO 205", "test": "Antitumor activity against human Colo205 cells expressing mutated p53", "assay_type": "functional, cell-based", "in_short": "as §4"}, "Hs-578T": {"system": "Hs-578T", "test": "Antitumor activity against human HS578T cells after 48 hrs", "assay_type": "functional", "in_short": "as §2"}, "SF-268": {"system": "SF-268", "test": "Antitumor activity against human SF268 cells after 48 hrs", "assay_type": "functional", "details": "SF-268, 48 h", "in_short": "as §2"}, "BT-549": {"system": "BT-549", "test": "Antitumor activity against human BT549 cells after 48 hrs", "assay_type": "functional", "details": "BT-549, 48 h", "in_short": "as §2"}, "[5]": {"details": "read-out: Log LC50 (the source's name) (converted)"}}, "note": "Several values for one entry are separate records, joined by “and”; a condition that tells them apart may be missing. Identical values can stand only once.", "data": [{"compound": "COc1ccc2c(c1)c(=O)c1c(NCCCN3CCN(CCCN4C(=O)c5cccc6cc([N+](=O)[O-])cc(c56)C4=O)CC3)ccc3ncn2c31.CS(=O)(=O)O", "values": [{"measurement": "Activity", "setting": "HCT-116 [1]", "value": 27.1, "unit": "%"}, {"measurement": "GI50", "setting": "NCI-H23", "value": 20.4, "unit": "nM"}, {"measurement": "CC50", "setting": "NCI-H23; [5]", "value": "> 1000", "unit": "nM"}, {"measurement": "TGI", "setting": "NCI-H23; read-out: Log TGI (converted)", "value": "> 1000", "unit": "nM"}, {"measurement": "GI50", "setting": "TK-10", "value": 13.5, "unit": "nM"}, {"measurement": "CC50", "setting": "TK-10; [5]", "value": "> 1000", "unit": "nM"}, {"measurement": "TGI", "setting": "TK-10; read-out: Log TGI (converted)", "value": "> 1000", "unit": "nM"}, {"measurement": "GI50", "setting": "T47D", "value": 8.71, "unit": "nM"}, {"measurement": "CC50", "setting": "T47D; [5]", "value": "> 1000", "unit": "nM"}, {"measurement": "TGI", "setting": "T47D; read-out: Log TGI (converted)", "value": "> 1000", "unit": "nM"}, {"measurement": "GI50", "setting": "RPMI-8226", "value": 4.07, "unit": "nM"}, {"measurement": "CC50", "setting": "RPMI-8226; [5]", "value": "> 1000", "unit": "nM"}, {"measurement": "TGI", "setting": "RPMI-8226; read-out: Log TGI (converted)", "value": "> 1000", "unit": "nM"}, {"measurement": "GI50", "setting": "K562; Homo sapiens, K562, 48 h", "value": 1.74, "unit": "nM"}, {"measurement": "TGI", "setting": "K562; read-out: Log TGI (converted)", "value": "186 nM and > 1000 nM"}, {"measurement": "GI50", "setting": "SK-MEL-2", "value": 27.5, "unit": "nM"}, {"measurement": "CC50", "setting": "SK-MEL-2; [5]", "value": "> 1000", "unit": "nM"}, {"measurement": "TGI", "setting": "SK-MEL-2; read-out: Log TGI (converted)", "value": "> 1000", "unit": "nM"}, {"measurement": "GI50", "setting": "OVCAR-5", "value": 339, "unit": "nM"}, {"measurement": "CC50", "setting": "OVCAR-5; [5]", "value": "> 1000", "unit": "nM"}, {"measurement": "TGI", "setting": "OVCAR-5; read-out: Log TGI (converted)", "value": "> 1000", "unit": "nM"}, {"measurement": "GI50", "setting": "A498", "value": 6.61, "unit": "nM"}, {"measurement": "CC50", "setting": "A498; [5]", "value": "> 1000", "unit": "nM"}, {"measurement": "TGI", "setting": "A498; read-out: Log TGI (converted)", "value": 331, "unit": "nM"}, {"measurement": "GI50", "setting": "MCF7", "value": 4.68, "unit": "nM"}, {"measurement": "CC50", "setting": "MCF7; [5]", "value": "> 1000", "unit": "nM"}, {"measurement": "TGI", "setting": "MCF7; read-out: Log TGI (converted)", "value": "> 1000", "unit": "nM"}, {"measurement": "Vd", "setting": "[2]", "value": 57, "unit": "L/kg"}, {"measurement": "Activity", "setting": "HCT-116 [3]", "value": 22.6, "unit": "%"}, {"measurement": "CC50", "setting": "HCT-116 [4]", "value": 30, "unit": "nM"}, {"measurement": "IC50", "setting": "COLO 205", "value": 80, "unit": "nM"}, {"measurement": "GI50", "setting": "Hs-578T", "value": 14.8, "unit": "nM"}, {"measurement": "CC50", "setting": "Hs-578T; [5]", "value": "> 1000", "unit": "nM"}, {"measurement": "TGI", "setting": "Hs-578T; read-out: Log TGI (converted)", "value": "> 1000", "unit": "nM"}, {"measurement": "GI50", "setting": "SF-268", "value": 10.2, "unit": "nM"}, {"measurement": "CC50", "setting": "SF-268; [5]", "value": "> 1000", "unit": "nM"}, {"measurement": "TGI", "setting": "SF-268; read-out: Log TGI (converted)", "value": "> 1000", "unit": "nM"}, {"measurement": "GI50", "setting": "BT-549", "value": 3.09, "unit": "nM"}, {"measurement": "CC50", "setting": "BT-549; [5]", "value": "> 1000", "unit": "nM"}]}]}
